The subject of data set [1] is Rattus norvegicus. Put plainly: Antidiabetic activity in Zucker diabetic fatty rat assessed as suppression of plasma glucose AUC at 3 mg/kg administered 60 mins prior to glucose challenge by OGTT relative to vehicle-treated control. It is filed as functional.
Data set [2] deals with Mus musculus. Kind of data set: Antidiabetic activity in normoglycemic 129SVE mouse assessed as suppression of plasma glucose AUC at 3 mg/kg, po administered 30 mins prior to glucose challenge measured over 120 mins by OGTT. The class given is functional, organism-based.
A short description of data set [3]: Half life in human liver microsomes. It is filed as ADME. (Microsomes from liver hold many membrane-bound enzymes, among them those of drug oxidation.)
The nature of data set [4]: Half life in rat liver microsomes. It is filed as ADME.
The target of data set [5] is T1, Glucose-dependent insulinotropic receptor (Homo sapiens, UniProt Q8TDV5).
T1 sequence (Q8TDV5 whole entry): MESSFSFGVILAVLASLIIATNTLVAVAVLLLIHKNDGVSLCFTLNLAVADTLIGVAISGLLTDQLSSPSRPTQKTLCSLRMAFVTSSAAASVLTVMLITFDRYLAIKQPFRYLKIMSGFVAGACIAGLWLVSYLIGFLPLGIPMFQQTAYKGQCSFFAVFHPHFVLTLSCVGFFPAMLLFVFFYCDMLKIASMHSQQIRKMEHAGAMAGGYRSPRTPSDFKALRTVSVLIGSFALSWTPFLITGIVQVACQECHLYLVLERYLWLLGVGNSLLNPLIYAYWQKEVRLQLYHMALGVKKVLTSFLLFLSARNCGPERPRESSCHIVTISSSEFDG
Put plainly: Agonist activity at human GPR119 by HTRF cAMP assay. It is filed as functional.

Data set [6] has as its target T2, Glucose-dependent insulinotropic receptor (Homo sapiens) (UniProt Q8TDV5).
T2 sequence (whole entry): T1 sequence (Q8TDV5 whole entry)
Kind of data set: Agonist activity at human GPR119 by HTRF cAMP assay relative to AR231453. It is filed as functional.

Data set [7] can be described thus: Half life in mouse liver microsomes. The class given is ADME.
The target of data set [8] is T3, Glucose-dependent insulinotropic receptor (Rattus norvegicus) (UniProt Q7TQN8).
T3 sequence (whole entry): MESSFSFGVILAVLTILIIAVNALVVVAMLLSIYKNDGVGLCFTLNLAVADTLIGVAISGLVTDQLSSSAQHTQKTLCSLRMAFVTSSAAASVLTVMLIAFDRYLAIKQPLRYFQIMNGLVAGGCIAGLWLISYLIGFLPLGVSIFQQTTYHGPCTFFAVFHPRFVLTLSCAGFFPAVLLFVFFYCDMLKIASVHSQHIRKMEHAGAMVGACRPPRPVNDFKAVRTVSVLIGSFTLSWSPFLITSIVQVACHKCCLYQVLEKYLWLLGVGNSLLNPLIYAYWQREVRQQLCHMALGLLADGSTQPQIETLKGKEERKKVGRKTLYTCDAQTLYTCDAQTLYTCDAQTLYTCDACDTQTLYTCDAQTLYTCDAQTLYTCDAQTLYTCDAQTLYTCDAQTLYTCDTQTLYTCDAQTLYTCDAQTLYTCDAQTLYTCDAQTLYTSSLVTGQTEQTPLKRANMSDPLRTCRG
Kind of data set: Agonist activity at rat GPR119 by HTRF cAMP assay relative to AR231453. It is filed as functional.

In data set [9] the test system is Mus musculus. Put plainly: Antidiabetic activity in normoglycemic 129SVE mouse assessed as […] administered 30 mins prior to glucose challenge measured over 120 mins by OGTT. It is filed as functional, organism-based.
The target in data set [10] is T1, Glucose-dependent insulinotropic receptor. Put plainly: Agonist activity at human GPR119 by serum shift assay. In short, it runs like this: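 HTRF cAMP read-out with cells plated overnight; growth medium swapped for fetal bovine serum-containing medium. Compounds serially diluted in DMSO, then in PBS with IBMX and 0.1% BSA to 2× concentration (1% DMSO) before addition. Potency compared with and without serum.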

In data set [11] the target is T4, Glucose-dependent insulinotropic receptor (Rattus norvegicus, UniProt Q7TQN8).
T4 sequence (Q7TQN8 whole entry): T3 sequence (whole entry)
Put plainly: Agonist activity at rat GPR119 by HTRF cAMP assay. The class given is functional.

For data set [12], the system named is Mus musculus. Put plainly: In vivo activation of GPR119 in normoglycemic 129SVE mouse assessed as increase in GIP level in plasma at 30 mg/kg, po measured after 45 mins relative to vehicle-treated control. It is filed as functional, organism-based. In short, it runs like this:
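Normoglycemic male 129SVE mice dosed orally (3 and 30 mg/kg); plasma GIP measured 45 min after dosing versus vehicle-treated controls; AR231453 at 30 mg/kg as reference agonist.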

For data set [13], the species on record is Rattus norvegicus. Put plainly: Toxicity in rat assessed as physical mobility impairment. It is filed as organism-based. The settings on record: in vivo.

Active and inactive are the calls of the source. The rule behind the calls is not given here.

Regarding `N[C@@H](CC(=O)N1CCn2c(nnc2C(F)(F)F)C1)Cc1cc(F)c(F)cc1F` [SITAGLIPTIN], in the data set on Rattus norvegicus [1], the Activity came out at 57%. The outcome in the data set on Mus musculus [2] was Active.

For the compound `C[C@H](OC(=O)N1CCC(O[C@H]2CC[C@H](Oc3cnc(S(C)(=O)=O)cn3)CC2)CC1)C(F)(F)F`, the half-life in data set [3], in [4] and in data set [7] was greater than 1 h in each case. Also, the EC50 (commonly the concentration giving half of the maximal effect) in [5] worked out at 4.8 nM; in data set [10] it was 53 nM; in [11], 49.9 nM. Besides, the Emax (usually the maximal effect, on the per cent scale that the assay sets) worked out at 112% in data set [6] and 125% in [8]. Moreover, the outcome with Mus musculus [9] was inactive.

For `CC(C)c1noc(C2CCN(c3ncnc(Nc4ccc(S(C)(=O)=O)cc4F)c3[N+](=O)[O-])CC2)n1`, the outcome with Mus musculus [12] was Active.

As for `CS(=O)(=O)c1cnc(O[C@H]2CC[C@H](OC3CCN(C(=O)OC(C(F)(F)F)C(F)(F)F)CC3)CC2)cn1`, the half-life in data set [3], in data set [4] and in data set [7] was greater than 1 h each time. Also, in the data set filed under Rattus norvegicus [13], the Activity entry was “Dose-dependent effect”. Moreover, the results for the EC50 in data set [5], in data set [10] and in data set [11] were 1.2 nM, 45.2 nM and 10.9 nM, respectively. Besides, the Emax in data set [6] is 104%; in data set [8], 121%.
